The list is not random: actives were taken first. Their share in the collection is about 4%.
TAAR1 agonist = agonists of human TAAR1; Q96RJ0; CHO RD-HGA16 TAAR1, Fluo-8 calcium fluorescence; vehicle wells 0%, saturating PEA agonist 100%; AID 624467; 360,000 tested, 0.99% active; activation, % at 3 µM;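 active means activation above the mean activation of all test compounds in the run plus 3 SD, cut at about 38% in these data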
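System: CHO-derived RD-HGA16 cells with stable Gα16 and human TAAR1. Times: 17-24 h plating, Fluo-8 75 min 37 °C, 30 min RT. Measured by: calcium-sensitive Fluo-8 signal, excitation 470-495, emission 515-575 nm. Read-out basis: % activation relative to PEA EC100 response. Control set: DMSO and PEA EC100. Repeats: no replicates (n 1).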
OX1R antag-1 = blocks the human orexin 1 receptor; O43613; 330,000 tested, 1.8% active; AID 485270; inhibition, % at 6.6 µM; OX1R-expressing cells, FRET antagonist read-out; in the data active means inhibition mostly above about 38%, no sharp cut-off; inactive means mostly below about 40%;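 further: 0% = agonist challenge alone and 100% = reference antagonist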
Target sequence (O43613 whole entry, looked up): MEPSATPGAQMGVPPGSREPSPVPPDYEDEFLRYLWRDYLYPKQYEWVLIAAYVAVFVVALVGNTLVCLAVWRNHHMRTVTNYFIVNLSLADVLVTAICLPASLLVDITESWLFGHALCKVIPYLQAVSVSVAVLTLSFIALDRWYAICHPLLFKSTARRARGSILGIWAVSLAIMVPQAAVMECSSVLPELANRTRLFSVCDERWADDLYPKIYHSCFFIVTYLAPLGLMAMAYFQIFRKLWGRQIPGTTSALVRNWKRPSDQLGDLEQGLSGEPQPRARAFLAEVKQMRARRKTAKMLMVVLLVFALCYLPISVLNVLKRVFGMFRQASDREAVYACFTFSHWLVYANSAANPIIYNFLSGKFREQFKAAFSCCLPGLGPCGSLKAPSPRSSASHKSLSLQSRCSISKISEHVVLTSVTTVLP
CHO parental Ca = counter-screen: ATP calcium response change in parental CHO cells; parental CHO-K1, ATP-induced calcium, Fluo-8 fluorescence; AID 463079; 330,000 tested, 0.63% active; inhibition, % at 5.6 µM;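 active means inhibition above that plate's mean sample inhibition plus 3 SD, cut at about 26% in these data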;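 further: 0% = ATP-challenged DMSO wells and 100% = DMSO wells without ATP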
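Material: parental CHO cells / Compound: single nominal dose of 5.6 µM per compound / Signal: Fluo-8 fluorescence / Replicates: singlicate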
OX1R antag-2 = human HCRTR1 antagonism; AID 434989; CHO/OX1R cells, Fluo-8 calcium fluorescence, orexin A; 330,000 tested, 0.43% active; inhibition, % at 5 µM; O43613;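 active means inhibition above its plate's threshold, mean inhibition of all tested compounds on the plate plus 3 SD, cut at about 37% in these data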;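 further: 0% = orexin A challenge wells and 100% = SB-334867-A antagonist wells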
NTR1 agonist = activates human neurotensin receptor 1; NTR1-U2OS beta-arrestin-GFP spot imaging, agonist mode; activation, % at 20 µM; 330,000 tested, 0.17% active; AID 493036;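 active means activation at or above 40% of the spot to cytoplasm intensity ratio, with at least 20 cells analyzed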;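 further: 0% = DMSO without peptide and 100% = 100 nM NTR1 peptide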
TAAR1 antagonist = antagonists of human TAAR1; Q96RJ0; CHO RD-HGA16 TAAR1, Fluo-8 calcium fluorescence, antagonist; inhibition, % at 3 µM; 360,000 tested, 1.5% active; AID 624466;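 active means inhibition above a per-plate cutoff, the mean inhibition of test compounds on that plate plus 3 SD, cut at about 49% in these data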;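 further: 0% = DMSO plus EC80 beta-PEA response and 100% = DMSO alone without agonist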
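Test system: RD-HGA16 CHO cells with stable hTAAR1 and Gα16 / Probe or stimulus: EC80 β-phenethylamine stimulus / Times: seeding 17-24 h prior, 75-min 37 °C, 30-min RT dye loading / Detection: Fluo-8 calcium-sensitive fluorescence / Read-out basis: % inhibition scaled between DMSO and EC80 PEA controls / Repeats: singlicate, one well per test compound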
Active calls of the source: *; · = not tested or not shown.

SMILES | TAAR1 agonist | OX1R antag-1 | CHO parental Ca | OX1R antag-2 | NTR1 agonist | TAAR1 antagonist
CN1C(=O)c2cccc3c(S(=O)(=O)Nc4ccccn4)ccc1c23 | 6 | 68* | -14 | -25 | 0 | -13
CCOC(=O)[C@]12Cc3c(cc(OC)c(OC)c3OC)[C@H]1N(C1CCCCC1)C(=O)c1cc(OC)ccc12 | 0 | · | · | · | · | -2
O=C(N=Nc1c(O)[nH]c2ccccc12)c1ccc(CN2CCOCC2)cc1 | 2 | 63* | -3 | 3 | 1 | 5
COc1ccc(N/C(N)=N/c2nc(C)cc(C)n2)cc1 | 19 | · | · | · | · | 55*
COc1cccc(/C=N/NC(=O)c2ccc3nc[nH]c3c2)c1O | -1 | 21 | -5 | 4 | 0 | -10
CC(=O)c1c(C)oc2ccc(N(C(C)=O)S(=O)(=O)c3cccc4cccnc34)cc12 | 15 | 15 | -18 | -9 | 2 | 59*
COc1ccc(CC(N)c2csc(Nc3cc(NCCCO)ncn3)n2)cc1 (stereo not drawn) | 1 | · | · | · | · | 4
CN(C)c1ccc(C(=O)c2ccccc2C(=O)O)c(O)c1 | 2 | 12 | 3 | -15 | 2 | 7
Cc1nn(-c2nc3ccccc3s2)c(C)c1Oc1ccccc1O | · | 38 | 32* | 67* | 29 | ·
NS(=O)(=O)c1ccc(Nc2ncccc2[N+](=O)[O-])cc1 | 4 | 58* | 4 | 1 | 3 | 12
O=C(NNS(=O)(=O)c1ccc(F)cc1F)C1Cc2c(ccc3ccccc23)O1 (stereo not drawn) | 4 | 27 | 42* | 51* | 0 | 5
COC(=O)c1cc2c(ccn2-c2ccc(F)cc2)n1C(C)C | 39* | 10 | -39 | -32 | -1 | -31
Cc1ccc(NC(=O)CN(C)S(=O)(=O)c2cccc3nsnc23)cc1 | 10 | 53 | 0 | -16 | 0 | -3
O=C(/C=C/c1c(Cl)nc2ccccn12)Nc1ccc(F)cc1 | 6 | 53* | -16 | -6 | 4 | 0
Cc1cc(NC(=O)Cc2c(C)[nH]c3ccccc23)ccc1Oc1cccnc1 | 7 | · | · | · | · | 6
COc1cccc(-c2cc(C(=O)Nc3cccc(O)c3)no2)c1 | 8 | 71* | -6 | 15 | 0 | 34
COc1cc(OC)nc(Oc2ccc(N)c(C)c2)n1 | 2 | 17 | 5 | -11 | 2 | -1
Cc1cc(Nc2cc(F)c(F)c(F)c2)cc(=O)n1-c1cc(F)c(F)c(F)c1 | 1 | · | · | · | · | -13
CCC(=O)N1CCc2cc(S(=O)(=O)NCCC(=O)N3CC=C(c4ccccc4)CC3)ccc21 | 4 | 55* | 12 | 5 | 1 | 17
C=CCN1C(=O)c2n[nH]c(COC)c2C1c1cccc(C(F)(F)F)c1 (stereo not drawn) | 1 | · | · | · | · | -13
O=C(O)CSc1c2ccccc2cc2ccccc12 | 2 | 54* | -9 | 7 | 0 | 14
COc1ccc(CN(C(=O)CSc2nnc(-c3ccccc3F)o2)c2ccc(F)cc2)cc1 | · | 33 | 26* | 7 | 8 | ·
COC(=O)C1=C(C)N(Cc2cccc(C(F)(F)F)c2)C(=NCc2ccc(OC)cc2)NC1c1cccc(C(F)(F)F)c1 (stereo not drawn) | 27 | · | · | · | · | 23
COc1cc(/C=N/Nc2nncn2/N=C/c2ccc(O)c(OC)c2)ccc1O | 5 | 68* | -11 | -15 | 0 | 6
O=C(CSc1ccccc1Cl)N1CCC(c2nc3ccccc3s2)CC1 | 13 | 33 | -11 | -22 | 4 | 20
SMILES | TAAR1 agonist | OX1R antag-1 | CHO parental Ca | OX1R antag-2 | NTR1 agonist | TAAR1 antagonist
CSc1nc2c(=O)[nH]cnc2s1 | 1 | · | · | · | · | -8
CC(C)NC(=O)c1sc2nc3c(c(-c4cccs4)c2c1N)CN(C)CC3 | 1 | 60* | -5 | -25 | 1 | -23
CCOC(=O)C1CCCN(C(=S)Nc2cc(C)cc(C)c2)C1 (stereo not drawn) | 50* | 12 | -3 | -3 | -2 | 46
O=C1C=C(Nc2cccc3cccnc23)c2ccccc2C1=O | -1 | 64* | -8 | -10 | 4 | -8
O=C1Nc2ccc(S(=O)(=O)N3CCCC3C(=O)O)c3cccc1c23 (stereo not drawn) | 1 | 38* | -9 | -10 | 3 | -18
CC(=O)Nc1cccc(C(=O)OCC(=O)NNC(=O)c2ccc([N+](=O)[O-])cc2)c1 | 4 | 52* | 2 | -6 | 0 | -34
N#CC(C#N)=C1C=CC=CN1/C(=C\c1ccco1)C(=O)c1ccc(Cl)cc1 | 8 | 88* | 90* | 62* | · | 27
NCC(c1ccccc1Cl)c1c[nH]c2ccccc12 (stereo not drawn) | 8 | 11 | -6 | -12 | 0 | -3
CCCCN1CC(COCc2ccccc2)Oc2cc(Br)ccc2S1(=O)=O (stereo not drawn) | 3 | · | · | · | · | 8
COc1ccc(N2CCN(C(=O)C3CCN(C(=O)c4ccc([N+](=O)[O-])cc4)CC3)CC2)cc1 | 0 | 51* | -2 | -5 | -1 | -7
CCCCCCCc1nc2sc3c(c2c(=O)n1N)CC(C)(C)OC3 | 10 | 13 | -8 | -8 | 0 | -20
Cc1ccccc1C(=O)N(C)[C@H]1C[C@H]2c3[nH]c4c(-c5ccc6c(c5)OCO6)cccc4c3CCN2C(=O)[C@H]1[C@H](C)O | 1 | · | · | · | · | -19
COc1ccc(Nc2nc3ccccc3nc2-n2nc(C)cc2C)cc1 | 7 | 4 | -15 | -10 | 5 | -15
O=C(N/N=C/c1ccc([N+](=O)[O-])o1)C(=O)Nc1ccc(C(=O)O)cc1 | -2 | 60 | -3 | -7 | 1 | -12
CCCCC[C@H](O)/C=C/[C@H]1CCC(=O)[C@@H]1CCCCCCC(=O)N1CCCCC1CO (stereo partly drawn) | 23 | -10 | -1 | -2 | 24 | 71*
CC(=O)Oc1ccc(Nc2ccccc2)cc1 | 10 | 50* | -1 | -8 | 0 | -17
CCC1Oc2ccc(C)cc2N(CC(=O)NCCN2CCOCC2)C1=O (stereo not drawn) | 2 | 4 | -7 | 9 | 2 | -9
Cc1ccnc(Sc2ccc([N+](=O)[O-])cc2[N+](=O)[O-])n1 | 1 | 68* | 0 | -9 | 3 | 6
COc1cc(N=Nc2ccc3ccccc3c2)ccc1O | 1 | -1 | 5 | 0 | 3 | 21

Screens as filed in PubChem.
